Test results published in ChEMBL document CHEMBL1156035, “(3R,5S,7as)-(3,5-Bis(4-fluorophenyl)tetrahydro-1H-oxazolo[3,4-c]oxazol-7a-yl)methanol, a novel neuroprotective agent” (J Med Chem, 2009).
Activity calls are given as the source filed them. The calls are words filed in the database; no cut-off is given here.

Legend:
[1] = Neuroprotective effect against beta-amyloid (25-35)-induced cell death in Sprague-Dawley rat cortical neuron treated 2 hrs before beta-amyloid (25-35) challenge measured after 48 hrs by propidium iodide staining-based fluorescence microscopy; type: functional; settings: Cortical neurone
Summary of the method: (§1)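 Rat cortical neurons from embryonic day 18 Sprague–Dawley fetuses, plated on poly-D-lysine and kept serum-free in DMEM/F12 with N2, were used after 5 days. Compound (0.5–60 nM) was added about 2 h before 10 μM Aβ25–35 or Aβ1–42, preaggregated 24 h at 37 °C in Tris pH 7.4. Vehicle DMSO was ≤0.04%. After 48 h, cells were stained 30 min with 20 μM propidium iodide and 150 nM calcein-AM. Live and dead cells were counted in 6–12 fields from duplicate dishes across at least two preparations (about 1500 cells). Student's t test was used.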

Bos taurus [2] = species: Bos taurus; assay: Induction of bovine tubulin aggregation at 100 to 400 uM after 30 mins by electron microscopy
Bos taurus [3] = species: Bos taurus; assay: Induction of bovine tubulin assembly assessed as microtubule formation at 100 to 400 uM after 30 mins by electron microscopy
Cortical neurone [4] = assay: Neuroprotective effect against H2O2-induced cell death in Sprague-Dawley rat cortical neuron at 100 nM treated 2 hrs before H2O2 challenge measured after 48 hrs by propidium iodide staining-based fluorescence microscopy; type: functional
[5] = Apparent passive permeability from abluminal to luminal side of BBMEC at 10 uM up to 1.5 hrs; type: ADME, Bos taurus; settings: cattle
Summary of the method: (§2)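 Bovine brain microvessel endothelial cell monolayers, confluent on 0.4 μm polycarbonate membranes coated with collagen and fibronectin, mounted in side-by-side diffusion chambers with PBSA. The donor side (luminal or abluminal) received 10 μM unlabeled compound plus trace tritiated compound. Receiver samples were taken at time points up to 90 min and counted by liquid scintillation.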

Cortical neurone [6] = assay: Neuroprotective effect against staurosporine-induced cell death in Sprague-Dawley rat cortical neuron at 100 nM treated 2 hrs before staurosporine challenge measured after 48 hrs by propidium iodide staining-based fluorescence microscopy; type: functional
Bos taurus [7] = species: Bos taurus; assay: Displacement of [3H]paclitaxel from bovine microtubule at 400 uM
Summary of the method: (§3)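 Competitive binding: microtubules were formed from bovine brain microtubule protein (2 mg/mL) in PEM buffer with 0.5 mM GTP. Conditions were 100 μM tritiated compound with 0–40 μM paclitaxel, or 20 μM [3H]paclitaxel with 0–400 μM competitor, at 37 °C for 10 min. Pellets were spun at 100000g for 4 min, dissolved in 0.1 M NaOH, and radioactivity and protein were measured.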

Cortical neurone [8] = assay: Neuroprotective effect against thapsigargin-induced cell death in Sprague-Dawley rat cortical neuron at 100 nM treated 2 hrs before thapsigargin challenge measured after 48 hrs by propidium iodide staining-based fluorescence microscopy; type: functional
Cortical neurone [9] = assay: Neuroprotective effect against beta-amyloid (1-42)-induced cell death in Sprague-Dawley rat cortical neuron at 0.5 to 60 nM treated 2 hrs before beta-amyloid (1-42) challenge measured after 48 hrs by propidium iodide staining-based fluorescence microscopy; type: functional; summary of the method: as §1
Bos taurus [10] = species: Bos taurus; assay: Induction of bovine tubulin assembly assessed as formation of pelleted protein at 100 to 400 uM after 30 mins by centrifugation assay relative to paclitaxel in presence of GTP
[11] = Apparent passive permeability from luminal to abluminal side of BBMEC at 10 uM up to 1.5 hrs; type: ADME, Bos taurus; settings: cattle; summary of the method: as §2
Bos taurus [12] = species: Bos taurus; assay: Induction of bovine tubulin assembly assessed as microtubule formation at 200 to 400 uM after 30 mins by DAPI staining-based fluorescence assay in absence of GTP
Summary of the method: (§4)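 DAPI fluorescence assembly assay: bovine brain microtubule protein (containing MAPs) at 2 mg/mL in PEM buffer (0.1 M PIPES, 1 mM MgSO4, 1 mM EGTA, pH 6.9), 4% DMSO and 10 μM DAPI, without GTP, with varying compound concentrations. Plates were incubated 30 min at 37 °C and fluorescence was read. Values were corrected for a no-compound control and expressed relative to the maximum given by 25 μM paclitaxel.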

Bos taurus [13] = species: Bos taurus; assay: Stabilization of bovine microtubule against cold-induced […] assessed as pelleted protein level at 400 uM by centrifugation assay
Bos taurus [14] = species: Bos taurus; assay: Induction of bovine tubulin assembly assessed as microtubule formation at 100 uM after 30 mins by DAPI staining-based fluorescence assay in absence of GTP; summary of the method: as §4
Bos taurus [15] = species: Bos taurus; assay: Induction of P-gp-mediated rhodamine 123 uptake in BBMEC at 1 to 50 uM
Summary of the method: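 Primary bovine brain microvessel endothelial cells in 24-well plates were rinsed and equilibrated 10 min in warm PBSA. They were preincubated 30 min at 37 °C with compound at 1–50 μM, then given 5 μM rhodamine 123 for 2 h. Cells were rinsed with ice-cold PBS and lysed in 0.5% Triton X-100/0.2 M NaOH. Rhodamine 123 fluorescence was normalized to BCA protein. Cyclosporine A served as positive control.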

Cortical neurone [16] = assay: Neuroprotective effect against paraquat-induced cell death in Sprague-Dawley rat cortical neuron at 100 nM treated 2 hrs before paraquat challenge measured after 48 hrs by propidium iodide staining-based fluorescence microscopy; type: functional
Bos taurus [17] = species: Bos taurus; assay: Stabilization of bovine microtubule against cold-induced […] assessed as pelleted protein level at 20 uM by centrifugation assay
Bos taurus [18] = species: Bos taurus; assay: Displacement of [3H](3R,5S,7as)-(3,5-bis(4-fluorophenyl)tetrahydro-1H-oxazolo[3,4-c]oxazol-7a-yl)methanol from bovine microtubule at 40 uM; summary of the method: as §3
Bos taurus [19] = species: Bos taurus; assay: Induction of bovine tubulin assembly assessed as microtubule formation at 25 uM after 30 mins by DAPI staining-based fluorescence assay in absence of GTP; summary of the method: as §4

**Q.** For `OCC1(CO)COC(c2ccc(F)cc2)N1` (stereo not given), which EC50 [1] is on record?
**A.** 0.04 µM

**Q.** What about the Activity (Bos taurus [2]) of the same compound?
**A.** Active

**Q.** What about the Activity (Bos taurus [3]) of the same compound?
**A.** inactive

**Q.** With `OCC12CO[C@H](c3ccc(F)cc3)N1[C@@H](c1ccc(F)cc1)OC2` (relative stereo) as the compound, how does the EC50 [1] read?
**A.** 0.05 µM

**Q.** And the Activity (Bos taurus [2])?
**A.** Active

**Q.** What about the Activity (Bos taurus [3]) of the same compound?
**A.** inactive

**Q.** For `OC[C@]12CO[C@H](c3ccc(F)cc3)N1[C@H](c1ccc(F)cc1)OC2`, which Activity (Cortical neurone [4]) is on record?
**A.** Active

**Q.** What about the Papp at 1.5 h, 10 µM [5] of the same compound?
**A.** 2440 nm/s

**Q.** What about the Activity (Cortical neurone [6]) of the same compound?
**A.** Active

**Q.** What about the EC50 [1] of the same compound?
**A.** 0.005 µM

**Q.** And the Activity (Bos taurus [7])?
**A.** 40%

**Q.** What about the Activity (Cortical neurone [8]) of the same compound?
**A.** Active

**Q.** And the Activity (Cortical neurone [9])?
**A.** Active

**Q.** What about the Activity (Bos taurus [10]) of the same compound?
**A.** 10%

**Q.** What about the Activity (Bos taurus [2]) of the same compound?
**A.** Active

**Q.** And the Activity (Bos taurus [3])?
**A.** inactive

**Q.** And the Papp at 1.5 h, 10 µM [11]?
**A.** 2860 nm/s

**Q.** And the Activity (Bos taurus [12])?
**A.** inactive

**Q.** And the Activity (Bos taurus [13])?
**A.** 9%

**Q.** What about the Activity (Bos taurus [14]) of the same compound?
**A.** Active

**Q.** What about the Activity (Bos taurus [15]) of the same compound?
**A.** inactive

**Q.** What about the Activity (Cortical neurone [16]) of the same compound?
**A.** Active

**Q.** Which Activity (Bos taurus [17]) does the source give for `CC(=O)O[C@H]1C(=O)[C@@]2(C)[C@H]([C@H](OC(=O)c3ccccc3)[C@]3(O)C[C@H](OC(=O)[C@H](O)[C@@H](NC(=O)c4ccccc4)c4ccccc4)C(C)=C1C3(C)C)[C@]1(OC(C)=O)CO[C@@H]1C[C@@H]2O` here?
**A.** 79%

**Q.** And the Activity (Bos taurus [18])?
**A.** 42%

**Q.** What about the Activity (Bos taurus [19]) of the same compound?
**A.** 20%
